Reference: ChEMBL document CHEMBL5712910, “Histone methyltransferases EHMT1 and EHMT2 (GLP/G9A) maintain PARP inhibitor resistance in high-grade serous ovarian carcinoma” (Clin Epigenetics, 2019)
Calls of active or inactive are those of the source. No cut-off for these calls is given here.

Tests used:
Olaparib-resistant PEO1 [1] = assay: Induction of cell cycle arrest in human Olaparib-resistant PEO1 cells assessed as accumulation of cells in S phase pretreated for 72 hrs by UNC0642 follwed by compound addition at 1 uM incubated for 72 hrs by propidium iodide staining based flow cytometry analysis (reference value: 21.9%); assay type: functional
Olaparib-resistant PEO1 [2] = assay: Antitumor activity against human Olaparib-resistant PEO1 cells assessed as H3K9me2 protein level at 500 nM for 72 hrs by immunofluorescence analysis; assay type: functional, cell-based
How it was run: (§1)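 PEO1-OR cells treated 72 h with DMSO or UNC0642 at two-fold dilutions from 2 μM to 125 nM. Histone extracts immunoblotted for H3K9me2, with H3K27me3 as a specificity check; densitometry normalized to total H3. For immunofluorescence, cells were fixed on coverslips in 4% paraformaldehyde and permeabilized with 0.2% Triton X-100, with DAPI counterstain.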

Olaparib-resistant PEO1 [3] = assay: Induction of cell cycle arrest in human Olaparib-resistant PEO1 cells assessed as accumulation of cells in G1 phase pretreated for 72 hrs by vehicle follwed by compound addition at 1 uM incubated for 72 hrs by propidium iodide staining based flow cytometry analysis (reference value: 54.7%); assay type: functional
Olaparib-resistant PEO1 [4] = assay: Inhibition of EHMT1/2 in human Olaparib-resistant PEO1 cells assessed as reduction in Cyclin B1 protein level at 1 uM for 72 hrs by immunoblot analysis; assay type: functional, cell-based
How it was run: (§2)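 PEO1-OR cells were treated with olaparib and/or UNC0642 as for the cell-cycle experiment. Total RIPA lysates were immunoblotted for cell-cycle proteins, and band intensity was normalized to actin, relative to the non-pretreated control.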

Olaparib-resistant PEO1 [5] = assay: Induction of cell cycle arrest in human Olaparib-resistant PEO1 cells assessed as accumulation of cells in G1 phase pretreated for 72 hrs by UNC0642 follwed by compound addition at 1 uM incubated for 72 hrs by propidium iodide staining based flow cytometry analysis (reference value: 52.9%); assay type: functional
[6] = target: T1, Histone-lysine N-methyltransferase EHMT1 (Homo sapiens) (UniProt Q9H9B1); assay: Inhibition of EHMT1 in human Olaparib-resistant PEO1 cells assessed as reduction in CDC25C phosphorylation at 1 uM for 72 hrs by immunoblot analysis; assay type: cell-based; how it was run: as §2
T1 sequence (whole entry): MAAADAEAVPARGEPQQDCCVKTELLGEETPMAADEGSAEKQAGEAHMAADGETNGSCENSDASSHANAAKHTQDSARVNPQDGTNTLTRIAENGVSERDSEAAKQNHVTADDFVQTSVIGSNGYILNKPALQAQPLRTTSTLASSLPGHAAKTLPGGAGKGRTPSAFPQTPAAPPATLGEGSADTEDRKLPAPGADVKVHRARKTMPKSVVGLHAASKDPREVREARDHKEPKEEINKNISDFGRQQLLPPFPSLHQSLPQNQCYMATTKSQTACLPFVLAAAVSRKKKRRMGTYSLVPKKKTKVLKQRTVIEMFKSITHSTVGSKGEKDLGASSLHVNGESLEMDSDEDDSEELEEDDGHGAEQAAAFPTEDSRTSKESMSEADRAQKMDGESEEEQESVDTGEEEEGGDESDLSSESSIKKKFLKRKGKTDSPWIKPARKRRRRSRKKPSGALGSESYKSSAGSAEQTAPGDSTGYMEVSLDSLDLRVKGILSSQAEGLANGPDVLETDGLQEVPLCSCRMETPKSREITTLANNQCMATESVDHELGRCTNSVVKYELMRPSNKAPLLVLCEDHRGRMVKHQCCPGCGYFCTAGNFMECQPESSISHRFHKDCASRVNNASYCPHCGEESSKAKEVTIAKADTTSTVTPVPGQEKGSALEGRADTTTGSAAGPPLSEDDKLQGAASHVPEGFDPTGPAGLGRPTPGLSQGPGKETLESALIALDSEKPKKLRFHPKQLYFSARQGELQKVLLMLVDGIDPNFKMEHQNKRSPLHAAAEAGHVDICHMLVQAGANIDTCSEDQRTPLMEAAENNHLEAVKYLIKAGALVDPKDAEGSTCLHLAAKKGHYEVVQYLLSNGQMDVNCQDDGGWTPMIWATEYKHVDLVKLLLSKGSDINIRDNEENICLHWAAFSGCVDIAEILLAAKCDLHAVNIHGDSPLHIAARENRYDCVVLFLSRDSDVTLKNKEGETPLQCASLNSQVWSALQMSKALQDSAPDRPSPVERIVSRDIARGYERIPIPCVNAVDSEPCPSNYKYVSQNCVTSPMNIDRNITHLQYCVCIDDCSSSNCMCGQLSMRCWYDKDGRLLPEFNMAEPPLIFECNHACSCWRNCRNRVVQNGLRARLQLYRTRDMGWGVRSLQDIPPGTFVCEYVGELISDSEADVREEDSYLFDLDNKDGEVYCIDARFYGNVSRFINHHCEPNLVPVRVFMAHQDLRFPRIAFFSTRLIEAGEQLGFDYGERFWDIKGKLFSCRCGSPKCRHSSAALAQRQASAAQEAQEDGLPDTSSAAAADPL

Olaparib-resistant PEO1 [7] = assay: Induction of cell cycle arrest in human Olaparib-resistant PEO1 cells assessed as accumulation of cells in G2 phase pretreated for 72 hrs by UNC0642 follwed by compound addition at 1 uM incubated for 72 hrs by propidium iodide staining based flow cytometry analysis (reference value: 23.2 %); assay type: functional
Olaparib-resistant PEO1 [8] = assay: Inhibition of EHMT1/2 in human Olaparib-resistant PEO1 cells assessed as reduction in Cyclin A protein level at 1 uM for 72 hrs by immunoblot analysis; assay type: functional, cell-based; how it was run: as §2
Olaparib-resistant PEO1 [9] = assay: Antitumor activity against human Olaparib-resistant PEO1 cells assessed as H3K9me2 protein level for 72 hrs by immunoblot analysis; assay type: functional, cell-based; how it was run: as §1
Olaparib-resistant PEO1 [10] = assay: Induction of cell cycle arrest in human Olaparib-resistant PEO1 cells assessed as accumulation of cells in G2 phase pretreated for 72 hrs by vehicle follwed by compound addition at 1 uM incubated for 72 hrs by propidium iodide staining based flow cytometry analysis (reference value: 20.7%); assay type: functional
Olaparib-resistant PEO1 [11] = assay: Inhibition of EHMT1/2 in human Olaparib-resistant PEO1 cells assessed as reduction in total CDC25C protein level at 1 uM for 72 hrs by immunoblot analysis; assay type: functional, cell-based; how it was run: as §2
Olaparib-resistant PEO1 [12] = assay: Induction of cell cycle arrest in human Olaparib-resistant PEO1 cells assessed as accumulation of cells in S phase pretreated for 72 hrs by vehicle follwed by compound addition at 1 uM incubated for 72 hrs by propidium iodide staining based flow cytometry analysis (reference value: 21.5%); assay type: functional

With `COc1cc2c(NC3CCN(C(C)C)CC3)nc(N3CCC(F)(F)CC3)nc2cc1OCCCN1CCCC1` the Activity (Olaparib-resistant PEO1 [1]) was 23.4%, the Activity (Olaparib-resistant PEO1 [2]) was “Active” and the Activity (Olaparib-resistant PEO1 [3]) was 53.3%. The Activity (Olaparib-resistant PEO1 [4]) was “Active”, the Activity (Olaparib-resistant PEO1 [5]) was 51.7% and the inhibition [6] was “Active”. The Activity (Olaparib-resistant PEO1 [7]) was 22.5%, the Activity (Olaparib-resistant PEO1 [8]) was “Active” and the Activity (Olaparib-resistant PEO1 [9]) was “Active”. The Activity (Olaparib-resistant PEO1 [10]) was 21.5%, the Activity (Olaparib-resistant PEO1 [11]) was “Active” and the Activity (Olaparib-resistant PEO1 [12]) was 22.8%.
